Data as given in ChEMBL document CHEMBL1629457 (J Med Chem, 2010).
Bridge positions count the residues as written; N and C are the ends. Peptide text beside a SMILES is read from it.

What was measured:
[1] = Half life in […] by LC/MS and RP-HPLC method; assay type: ADME, cell-free, Serum; conditions: human
In short: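 Human plasma pre-warmed 30 min at 37 °C. Peptide (0.3 mM stock in 0.1 M phosphate, pH 7.2) added at 50 μL per 300 μL plasma, then incubated at 37 °C. Samples taken at 1, 2, 3, 4, 12, 24 and 48 h and quenched in ACN/NaCl/TFA extraction buffer. Analysed by RP-HPLC and LC-MS. Half-life from a one-phase decay fit, n = 3-6.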

Oxytocin receptor [2] = molecular target: T1, Oxytocin receptor (Homo sapiens, UniProt P30559); test: Activity at oxytocin receptor expressed in COS1 cells assessed as IP-one generation by HTRF assay; assay type: cell-based, COS-1
T1 sequence (P30559 whole entry): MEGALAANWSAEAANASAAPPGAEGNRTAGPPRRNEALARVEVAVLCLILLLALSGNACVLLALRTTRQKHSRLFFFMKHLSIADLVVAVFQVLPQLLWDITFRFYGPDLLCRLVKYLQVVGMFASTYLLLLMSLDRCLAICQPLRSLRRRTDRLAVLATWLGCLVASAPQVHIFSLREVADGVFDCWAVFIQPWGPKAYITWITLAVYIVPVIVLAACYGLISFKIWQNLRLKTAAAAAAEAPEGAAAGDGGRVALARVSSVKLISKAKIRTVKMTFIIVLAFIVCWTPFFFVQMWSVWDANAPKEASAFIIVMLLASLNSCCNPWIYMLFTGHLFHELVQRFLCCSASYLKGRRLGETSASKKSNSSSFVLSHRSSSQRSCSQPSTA
In short: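 Human OTR transiently transfected into COS-1 cells (Lipofectamine2000, DNA ratio 2); assayed 48 h post-transfection. Cells stimulated with increasing compound concentrations in HEPES buffer containing 50 mM LiCl, pH 7.4, 1 h at 37 °C, 5% CO2. Lysed with HTRF reagents (Eu cryptate anti-IP-one antibody, d2-IP-one), 1 h room temperature. Read 665/590 nm after 340 nm excitation. EC50; triplicates, n = 3-6.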

Oxytocin receptor [3] = molecular target: T1, Oxytocin receptor; test: Displacement of [3H]OT from oxytocin receptor expressed in COS1 cells; assay type: cell-based, COS-1
In short: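 Membranes from COS-1 cells transiently transfected with OTR, harvested 48 h post-transfection; 5 μg protein per well. Incubated with 2 nM [3H]OT and competitor (10 pM to 10 μM) on scintillation proximity beads in buffer with 0.1% BSA. Shaken 1 h at room temperature, then scintillation counted.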

SMILES | half-life [1] | EC50 (Oxytocin receptor [2]) | Ki (Oxytocin receptor [3])
NC(=O)CC[C@@H]1NC(=O)[C@H](Cc2ccccc2)NC(=O)[C@H](Cc2ccc(O)cc2)NC(=O)[C@@H](N)CSSC[C@@H](C(=O)N2CCC[C@H]2C(=O)N[C@@H](CCCN=C(N)N)C(=O)NCC(N)=O)NC(=O)[C@H](CC(N)=O)NC1=O [VASOPRESSIN] | 1.7 h |  | 
CC[C@H](C)[C@@H]1NC(=O)[C@H](Cc2ccc(O)cc2)NC(=O)[C@@H](N)CS[Se]C[C@@H](C(=O)N2CCC[C@H]2C(=O)N[C@@H](CC(C)C)NCC(N)=O)NC(=O)[C@H](CC(N)=O)NC(=O)[C@H](CCC(N)=O)NC1=O |  | 154 nM | 0.72 nM
CC[C@H](C)[C@@H]1NC(=O)[C@H](Cc2ccc(O)cc2)NC(=O)[C@@H](N)C[Te][Te]C[C@@H](C(=O)N2CCC[C@H]2C(=O)N[C@@H](CC(C)C)NCC(N)=O)NC(=O)[C@H](CC(N)=O)NC(=O)[C@H](CCC(N)=O)NC1=O | 24.2 h | 27.3 nM | 7.6 nM

Further lines, results first:

half-life [1] | EC50 (Oxytocin receptor [2]) | Ki (Oxytocin receptor [3]) | SMILES
11.6 h |  |  | CC[C@H](C)[C@@H]1NC(=O)[C@H](Cc2ccc(O)cc2)NC(=O)[C@@H](N)CSSC[C@@H](C(=O)N2CCC[C@H]2C(=O)N[C@@H](CC(C)C)C(=O)NCC(N)=O)NC(=O)[C@H](CC(N)=O)NC(=O)[C@H](CCC(N)=O)NC1=O [OXYTOCIN]
5.5 h | > 100000 nM | > 100000 nM | CC[C@@H](C)[C@H]1NC(=O)[C@@H](CCC(N)=O)NC(=O)[C@@H](CC(N)=O)NC(=O)[C@H](NC(=O)[C@H]2CCCN2C(=O)[C@@H](CC(C)C)NC(=O)CN)CSSC[C@H](C(=O)O)NC(=O)[C@@H](Cc2ccc(O)cc2)NC1=O
> 48 h | > 100000 nM | 1400 nM | CC[C@H](C)[C@@H]1NC(=O)[C@H](Cc2ccc(O)cc2)NC(=O)[C@@H]2CSSC[C@H](NC(=O)[C@H](CC(N)=O)NC(=O)[C@H](CCC(N)=O)NC1=O)C(=O)N1CCC[C@H]1C(=O)N[C@@H](CC(C)C)C(=O)NCC(=O)N2
> 48 h | > 100000 nM | > 100000 nM | CC[C@H](C)[C@@H]1NC(=O)[C@H](Cc2ccc(O)cc2)NC(=O)[C@@H]2CSSC[C@H](NC(=O)[C@H](CC(N)=O)NC(=O)[C@H](CCC(N)=O)NC1=O)C(=O)N1CCC[C@H]1C(=O)N[C@@H](CC(C)C)C(=O)NCC(=O)N[C@@H](C)C(=O)NCC(=O)N[C@@H](C)C(=O)NCC(=O)N[C@@H](C)C(=O)NCC(=O)N2 (cyclo(AGAGAGCYIQNCPLG); disulfide 7-12)
